For 7 compounds, MIC results are on record in ChEMBL document CHEMBL2057135, “Synthesis, antitubercular and antimicrobial evaluation of 3-(4-chlorophenyl)-4-substituted pyrazole derivatives” (2012).

Common to all, as to format: functional
One test deals with Pichia kudriavzevii. In words: Antifungal activity against Candida krusei KCCM 11655 after 1 day. The note with it: KCCM 11655, 24 h.
The test system of another test is Cryptococcus neoformans. In words: Antifungal activity against Cryptococcus neoformans KCCM 50564 after 1 day. Particulars: KCCM 50564, 24 h.
For another test, the system named is Aspergillus niger. In words: Antifungal activity against Aspergillus niger KCTC 1231 after 2 days. The note with it: KCTC 1231, 48 h.
A further test deals with Aspergillus flavus. In words: Antifungal activity against Aspergillus flavus KCCM 11899 after 2 days. Particulars: KCCM 11899, 48 h.
Another test deals with Escherichia coli. In words: Antibacterial activity against Escherichia coli ATCC 25922.
For another test, the system named is Staphylococcus aureus. In words: Antibacterial activity against Staphylococcus aureus ATCC 29213.
For test [1], the system named is Mycobacterium tuberculosis. In words: Antitubercular activity against Mycobacterium tuberculosis H37Rv ATCC 27294 after 7 days by BACTEC method. Particulars: H37Rv ATCC 27294, 168 h. The essentials:
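Screened in vitro against M. tuberculosis H37Rv in a modified BACTEC 460 radiometric system. Test compound stocks were made at 1 mg/ml in DMSO and filter-sterilised through 0.22 µm PTFE filters. MIC was read, with rifampin as the reference agent.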

The structures appear in SMILES notation. Converted amounts (≈) assume the structure as drawn. Bounds are passed on as bounds.

As a reminder, the MIC is the lowest concentration that inhibits growth of the organism. High values mean a need for much substance, low ones inhibition by little substance. Consider `O=C(N/N=C/c1cccc([N+](=O)[O-])c1)c1cc(-c2ccc(Cl)cc2)n[nH]1`, for which the MIC in the test on Pichia kudriavzevii is 25 µg/mL (≈ 67.6 µM); with Cryptococcus neoformans, 1.6 µg/mL (≈ 4.33 µM); in the test on Aspergillus niger, 25 µg/mL (≈ 67.6 µM); against Aspergillus flavus it was 12.5 µg/mL (≈ 33.8 µM); against Escherichia coli, 0.13 µg/mL (≈ 0.352 µM); in the test on Staphylococcus aureus it was 1.5 µg/mL (≈ 4.06 µM). Also, in test [1], the MIC is above 5 µg/mL.
In the case of `O=C(N/N=C/c1ccccc1Cl)c1cc(-c2ccc(Cl)cc2)n[nH]1`, the MIC with Pichia kudriavzevii worked out at 12.5 µg/mL (≈ 34.8 µM); in the test with Cryptococcus neoformans, 3.2 µg/mL (≈ 8.91 µM); against Aspergillus niger, 12.5 µg/mL (≈ 34.8 µM); with Aspergillus flavus, 25 µg/mL (≈ 69.6 µM); in the test with Escherichia coli it was 0.014 µg/mL (≈ 0.039 µM); in the test on Staphylococcus aureus it was 0.21 µg/mL (≈ 0.585 µM). Moreover, it took 0.36 µg/mL (≈ 1 µM) to inhibit growth in test [1] (MIC).
Turning to `O=C(N/N=C/c1ccccc1O)c1cc(-c2ccc(Cl)cc2)n[nH]1`, the MIC amounted to 50 µg/mL (≈ 147 µM) against Pichia kudriavzevii; 25 µg/mL (≈ 73.4 µM) against Cryptococcus neoformans; 100 µg/mL (≈ 293 µM) against Aspergillus niger; 6.3 µg/mL (≈ 18.5 µM) with Aspergillus flavus; 0.015 µg/mL (≈ 0.044 µM) in the test on Escherichia coli; 0.4 µg/mL (≈ 1.17 µM) in the test on Staphylococcus aureus. The compound further yielded an MIC in test [1] of 1.1 µg/mL (≈ 3.23 µM).
For `COc1cc(/C=N/NC(=O)c2cc(-c3ccc(Cl)cc3)n[nH]2)ccc1O`, the MIC with Pichia kudriavzevii was 12.5 µg/mL (≈ 33.7 µM); with Cryptococcus neoformans, 1.6 µg/mL (≈ 4.32 µM); in the test on Aspergillus niger, 25 µg/mL (≈ 67.4 µM); in the test on Aspergillus flavus, 12.5 µg/mL (≈ 33.7 µM); in the test with Escherichia coli it was 0.017 µg/mL (≈ 0.0458 µM); against Staphylococcus aureus, 0.12 µg/mL (≈ 0.324 µM). In addition, in test [1], the MIC is 0.55 µg/mL (≈ 1.48 µM).
In the case of `COc1ccc(/C=N/NC(=O)c2cc(-c3ccc(Cl)cc3)n[nH]2)cc1`, the MIC with Pichia kudriavzevii came to 100 µg/mL (≈ 282 µM); in the test on Cryptococcus neoformans, 50 µg/mL (≈ 141 µM); with Aspergillus niger, 12.5 µg/mL (≈ 35.2 µM); against Aspergillus flavus it was 100 µg/mL (≈ 282 µM); against Escherichia coli, 0.01 µg/mL (≈ 0.0282 µM); against Staphylococcus aureus, 0.18 µg/mL (≈ 0.507 µM). Besides, the minimum inhibitory concentration (MIC) in test [1] came out at 0.85 µg/mL (≈ 2.4 µM).
As to `O=C(NN1C(=O)CSC1c1ccc(Cl)cc1)c1cc(-c2ccc(Cl)cc2)n[nH]1` (racemic), the MIC against Pichia kudriavzevii is 25 µg/mL (≈ 57.7 µM); with Cryptococcus neoformans it was 12.5 µg/mL (≈ 28.8 µM); against Aspergillus niger, 12.5 µg/mL (≈ 28.8 µM); in the test with Aspergillus flavus, 6.3 µg/mL (≈ 14.5 µM); in the test on Escherichia coli, 0.022 µg/mL (≈ 0.0508 µM); in the test on Staphylococcus aureus, 0.048 µg/mL (≈ 0.111 µM). The compound also had an MIC in test [1] of 1.15 µg/mL (≈ 2.65 µM).
With `O=C(N/N=C/c1ccc(Cl)cc1)c1cc(-c2ccc(Cl)cc2)n[nH]1`, the MIC in the test on Pichia kudriavzevii was 12.5 µg/mL (≈ 34.8 µM); against Cryptococcus neoformans it was 1.6 µg/mL (≈ 4.45 µM); with Aspergillus niger, 12.5 µg/mL (≈ 34.8 µM); against Aspergillus flavus it was 25 µg/mL (≈ 69.6 µM); against Escherichia coli it was 0.012 µg/mL (≈ 0.0334 µM); in the test with Staphylococcus aureus it was 0.12 µg/mL (≈ 0.334 µM). Also, in test [1], the lowest concentration to inhibit growth (MIC) was 1.1 µg/mL (≈ 3.06 µM).
